Measured values taken from ChEMBL document CHEMBL1155135, “Effect of Lamivudine on the plasma and intracellular pharmacokinetics of apricitabine, a novel nucleoside reverse transcriptase inhibitor, in healthy volunteers” (Antimicrob Agents Chemother, 2007).

Legend:
[1] = Cmax in healthy human at 300 mg, po administered once daily for 4 days; format: ADME, organism-based; parameters: dose 300 mg, route oral; details: in vivo
How it was run: (§1)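 Healthy volunteers took each regimen in random order for 4 days, with washouts of at least 7 days. The day-4 morning dose followed a fast of at least 10 h. Plasma was drawn predose and 0.5–36 h after dosing, and urine was collected to 36 h; both were assayed by validated HPLC. Cmax/Tmax were read from the curves. CLT/F = dose/AUC, CLR = 24-h urinary amount/AUC0-24, Vz/F = dose/(λz·AUC), t1/2 = ln2/λz.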

[2] = Tmax in healthy human at 300 mg, po administered once daily for 4 days; format: ADME, organism-based; details: in vivo; how it was run: as §1
[3] = AUC (0 to 24 hrs) in healthy human at 300 mg, po administered once daily for 4 days; format: ADME, organism-based; parameters: dose 300 mg, time < 24 hr, route oral; details: plasma; how it was run: as §1
[4] = Cmax in healthy human at 300 mg, po once daily coadministered with 600 mg, po apricitabine twice daily for 4 days; format: ADME, organism-based; parameters: dose 300 mg, route oral; details: in vivo; how it was run: as §1
[5] = Tmax in healthy human at 300 mg, po once daily coadministered with 600 mg, po apricitabine twice daily for 4 days; format: ADME, organism-based; details: in vivo; how it was run: as §1
[6] = AUC (0 to 24 hrs) in healthy human at 300 mg, po once daily coadministered with 600 mg, po apricitabine twice daily for 4 days; format: ADME, organism-based; parameters: time < 24 hr, dose 300 mg, route oral; details: plasma; how it was run: as §1
Homo sapiens [7] = experiment: Tmax in healthy human PBMC assessed as intracellular apricitabine triphosphate level at 300 mg, po administered once daily for 4 days; format: ADME, organism-based; details: in vivo, 96 h, in the assay text read “lamivudine” for “apricitabine”
How it was run: (§2)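 PBMC were isolated from triplicate day-4 blood samples taken 2, 4, 8, 12 and 24 h after the morning dose, then extracted in 70/30 methanol-Tris-HCl pH 7.4. Triphosphates were separated by anion-exchange SPE with KCl washes, eluted with 500 mM KCl, and dephosphorylated with alkaline phosphatase at 37°C. Quantitation used HPLC-MS/MS with a labelled triphosphate internal standard; LLOQ 0.0592 pmol/10^6 cells. Cmax/Tmax were read by inspection; t1/2 = ln2/λz.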

Homo sapiens [8] = experiment: Tmax in healthy human PBMC assessed as intracellular apricitabine triphosphate level at 300 mg, po once daily coadministered with 600 mg, po apricitabine twice daily for 4 days; format: ADME, organism-based; details: in vivo, 96 h; how it was run: as §2
Homo sapiens [9] = experiment: Cmax in healthy human PBMC assessed as intracellular apricitabine triphosphate level per 10^6 cells at 300 mg, po once daily coadministered with 600 mg, po apricitabine twice daily for 4 days; format: ADME, organism-based, Blood; parameters: dose 300 mg, route oral; details: in vivo, 96 h; how it was run: as §2
Homo sapiens [10] = experiment: Cmin in healthy human PBMC assessed as intracellular apricitabine triphosphate level per 10^6 cells at 300 mg, po once daily coadministered with 600 mg, po apricitabine twice daily for 4 days; format: ADME, organism-based; details: in vivo, 96 h
Homo sapiens [11] = experiment: Cmax in healthy human PBMC assessed as intracellular lamivudine triphosphate level per 10^6 cells at 300 mg, po administered once daily for 4 days; details: in vivo, 96 h
Homo sapiens [12] = experiment: Cmin in healthy human PBMC assessed as intracellular lamivudine triphosphate level per 10^6 cells at 300 mg, po administered once daily for 4 days; details: in vivo, 96 h
Homo sapiens [13] = experiment: AUC (0 to 12 hrs) in healthy human PBMC assessed as intracellular lamivudine triphosphate level per 10^6 cells at 300 mg, po administered once daily for 4 days; details: in vivo
Homo sapiens [14] = experiment: AUC (0 to 12 hrs) in healthy human PBMC assessed as intracellular lamivudine triphosphate level per 10^6 cells at 300 mg, po once daily coadministered with 600 mg, po apricitabine twice daily for 4 days; details: in vivo
[15] = Cmax in healthy human at 600 mg, po administered twice daily for 4 days; format: ADME, organism-based; parameters: dose 600 mg, route oral; details: in vivo; how it was run: as §1
[16] = Tmax in healthy human at 600 mg, po administered twice daily for 4 days; format: ADME, organism-based; details: in vivo; how it was run: as §1
[17] = AUC (0 to 24 hrs) in healthy human at 600 mg, po administered twice daily for 4 days; format: ADME, organism-based; parameters: dose 600 mg, time < 24 hr, route oral; details: plasma; how it was run: as §1
[18] = Apparent total oral clearance in healthy human at 600 mg, po administered twice daily for 4 days; format: ADME, organism-based; details: in vivo; how it was run: as §1
[19] = Renal clearance in healthy human at 600 mg, po administered twice daily for 4 days; format: ADME, organism-based, Kidney; details: in vivo, read-out: CL_renal (converted); how it was run: as §1
Homo sapiens [20] = experiment: Volume of distribution at steady state in healthy human at 600 mg, po administered twice daily for 4 days; format: ADME, organism-based; details: in vivo, 96 h; how it was run: as §1
[21] = Apparent terminal half life in healthy human at 600 mg, po administered twice daily for 4 days; format: ADME, organism-based; details: in vivo; how it was run: as §1
[22] = Cmax in healthy human at 600 mg, po twice daily coadministered with 300 mg, po Lamivudine once daily for 4 days; format: ADME, organism-based; parameters: dose 600 mg, route oral; details: in vivo; how it was run: as §1
[23] = Tmax in healthy human at 600 mg, po twice daily coadministered with 300 mg, po Lamivudine once daily for 4 days; format: ADME, organism-based; details: in vivo; how it was run: as §1
[24] = AUC (0 to 24 hrs) in healthy human at 600 mg, po twice daily coadministered with 300 mg, po Lamivudine once daily for 4 days; format: ADME, organism-based; parameters: dose 600 mg, time < 24 hr, route oral; details: plasma; how it was run: as §1
Homo sapiens [25] = experiment: Apparent total oral clearance in healthy human at 600 mg, po twice daily coadministered with 300 mg, po Lamivudine once daily for 4 days; format: ADME, organism-based; details: in vivo, 96 h; how it was run: as §1
Homo sapiens [26] = experiment: Renal clearance in healthy human at 600 mg, po twice daily coadministered with 300 mg, po Lamivudine once daily for 4 days; format: ADME, organism-based, Kidney; details: in vivo, 96 h; how it was run: as §1
Homo sapiens [27] = experiment: Volume of distribution at steady state in healthy human at 600 mg, po twice daily coadministered with 300 mg, po Lamivudine once daily for 4 days; format: ADME, organism-based; details: in vivo, 96 h; how it was run: as §1
[28] = Apparent terminal half life in healthy human at 600 mg, po twice daily coadministered with 300 mg, po Lamivudine once daily for 4 days; format: ADME, organism-based; details: in vivo; how it was run: as §1
Homo sapiens [29] = experiment: Tmax in healthy human PBMC assessed as intracellular apricitabine triphosphate level at 600 mg, po administered twice daily for 4 days; format: ADME, organism-based; details: in vivo, 96 h; how it was run: as §2
Homo sapiens [30] = experiment: Cmax in healthy human PBMC assessed as intracellular apricitabine triphosphate level per 10^6 cells at 600 mg, po administered twice daily for 4 days; format: ADME, organism-based, Blood; parameters: dose 600 mg, route oral; details: in vivo, 96 h; how it was run: as §2
Homo sapiens [31] = experiment: Cmin in healthy human PBMC assessed as intracellular apricitabine triphosphate level per 10^6 cells at 600 mg, po administered twice daily for 4 days; format: ADME, organism-based; details: in vivo, 96 h
Homo sapiens [32] = experiment: Ratio of Cmax to Cmin in healthy human PBMC assessed as intracellular apricitabine triphosphate level per 10^6 cells at 600 mg, po administered twice daily for 4 days; format: ADME, organism-based; details: in vivo, 96 h
Homo sapiens [33] = experiment: AUC (0 to 12 hrs) in healthy human PBMC assessed as intracellular apricitabine triphosphate level per 10^6 cells at 600 mg, po administered twice daily for 4 days; format: ADME, organism-based; parameters: dose 600 mg, time < 12 hr, route oral; details: in vivo; how it was run: as §2
Homo sapiens [34] = experiment: Half life in healthy human PBMC assessed as intracellular apricitabine triphosphate level per 10^6 cells at 600 mg, po administered twice daily for 4 days; format: ADME, organism-based; details: in vivo, 96 h; how it was run: as §2
Homo sapiens [35] = experiment: Tmax in healthy human PBMC assessed as intracellular apricitabine triphosphate level at 600 mg, po twice daily coadministered with 300 mg, po Lamivudine once daily for 4 days; format: ADME, organism-based; details: in vivo, 96 h; how it was run: as §2
Homo sapiens [36] = experiment: Cmax in healthy human PBMC assessed as intracellular apricitabine triphosphate level per 10^6 cells at 600 mg, po twice daily coadministered with 300 mg, po Lamivudine once daily for 4 days; format: ADME, organism-based, Blood; parameters: dose 600 mg, route oral; details: in vivo, 96 h; how it was run: as §2
Homo sapiens [37] = experiment: Cmin in healthy human PBMC assessed as intracellular apricitabine triphosphate level per 10^6 cells at 600 mg, po twice daily coadministered with 300 mg, po Lamivudine once daily for 4 days; format: ADME, organism-based; details: in vivo, 96 h
Homo sapiens [38] = experiment: Ratio of Cmax to Cmin in healthy human PBMC assessed as intracellular apricitabine triphosphate level per 10^6 cells at 600 mg, po twice daily coadministered with 300 mg, po Lamivudine once daily for 4 days; format: ADME, organism-based; details: in vivo, 96 h
Homo sapiens [39] = experiment: AUC (0 to 12 hrs) in healthy human PBMC assessed as intracellular apricitabine triphosphate level per 10^6 cells at 600 mg, po twice daily coadministered with 300 mg, po Lamivudine once daily for 4 days; format: ADME, organism-based; parameters: time < 12 hr, dose 600 mg, route oral; details: in vivo; how it was run: as §2
Homo sapiens [40] = experiment: Half life in healthy human PBMC assessed as intracellular apricitabine triphosphate level per 10^6 cells at 600 mg, po twice daily coadministered with 300 mg, po Lamivudine once daily for 4 days; format: ADME, organism-based; details: in vivo, 96 h; how it was run: as §2

## Nc1ccn([C@@H]2CS[C@H](CO)O2)c(=O)n1 [LAMIVUDINE]
[1]
  Cmax: 3980 ng/mL
[2]
  Tmax: 1 h
[3]
  AUC at 24 h: 15700 ng·h/mL
[4]
  Cmax: 3810 ng/mL
[5]
  Tmax: 1.02 h
[6]
  AUC at 24 h: 15500 ng·h/mL
Homo sapiens [7]
  Tmax: 4.76 h
Homo sapiens [8]
  Tmax: 3.9 h
Homo sapiens [9]
  Cmax: 9.91 pmol/10^6cells
Homo sapiens [10]
  Cmin_PBMC: 4.52 pmol/10^6cells
Homo sapiens [11]
  Cmax: 9.83 pmol/10^6cells
Homo sapiens [12]
  Cmin_PBMC: 4.35 pmol/10^6cells
Homo sapiens [13]
  AUC: 154 pmol·h/10^6 cells
Homo sapiens [14]
  AUC: 161 pmol·h/10^6 cells

## Nc1ccn([C@H]2CO[C@@H](CO)S2)c(=O)n1 [APRICITABINE]
[15]
  Cmax: 7430 ng/mL
[16]
  Tmax: 1.76 h
[17]
  AUC at 24 h: 70900 ng·h/mL
[18]
  CL/F: 283 mL/min
[19]
  CL renal at 96 h: 192 mL/min
Homo sapiens [20]
  Vdss: 67.7 L
[21]
  half-life: 2.72 h
[22]
  Cmax: 7110 ng/mL
[23]
  Tmax: 1.55 h
[24]
  AUC at 24 h: 65600 ng·h/mL
Homo sapiens [25]
  CL/F: 18.3 L/h
Homo sapiens [26]
  CL renal: 12.2 L/h
Homo sapiens [27]
  Vdss: 67.9 L
[28]
  half-life: 2.6 h
Homo sapiens [29]
  Tmax: 3.52 h
Homo sapiens [30]
  Cmax: 1.66 pmol/10^6cells
Homo sapiens [31]
  Cmin_PBMC: 0.6 pmol/10^6cells
Homo sapiens [32]
  Ratio: 3.28
Homo sapiens [33]
  AUC: 13.3 pmol·h/10^6 cells
Homo sapiens [34]
  t1/2: 6.22 h
Homo sapiens [35]
  Tmax: 3.14 h
Homo sapiens [36]
  Cmax: 0.257 pmol/10^6cells
Homo sapiens [37]
  Cmin_PBMC: 0.078 pmol/10^6cells
Homo sapiens [38]
  Ratio: 3.54
Homo sapiens [39]
  AUC: 1.98 pmol·h/10^6 cells
Homo sapiens [40]
  t1/2: 5.06 h
